# From PubChem BioAssay
# Rows were chosen to be rich in hits. Some 2.1% of all compounds tested hit in one or more screens of this group.
# Tb hexokinase: T. brucei hexokinase 1 inhibition. recombinant TbHK1, G6PDH-coupled NADH A340. inhibition, % at 10 µM. 220,000 compounds, 0.11% hits;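 active means inhibition of 50% or more in the single-dose primary screen; inactive means inhibition below 50%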
# Runt-CBFb FRET: Runt domain-CBFb interaction inhibition; Q01196+Q13951; Cerulean-Runt/Venus-CBFb FRET ratio 530/480, 1 h; inhibition, % at 20 µM; 220,000 compounds, 0.46% hits; AID 1496;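 active means inhibition over about 50% at 20 µM in the single-dose screen, limit read from the data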;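 further: 0% = DMSO wells and 100% = excess unlabeled CBFb competitor control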
#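 Measured by: fluorescence energy transfer, 422 nm excitation, 530/480 nm emission; Assay system: Cerulean-Runt domain; Medium: Tris pH 7.5 buffer with BSA; Measure: loss of energy transfer signal; Controls: 5 µM unlabeled CBFb as full-inhibition high control; Incubation: protein complex preformed 1 h, compound exposure 1 h, room temperature, dark.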
# p97 inhibitor: human p97 ATPase inhibition; recombinant p97 ATPase, Kinase-Glo ATP luminescence, 3 h; inhibition, % at 8 µM; 220,000 compounds, 0.42% hits; in the data active means inhibition above about 15%;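 further: 0% = DMSO vehicle and 100% = wells lacking enzyme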
# RanGTP-Impb inh: inhibitors of RanGTP-importin-beta interaction, primary screen, biochemical, FRET, CFP-Ran, YFP-importin-beta, homogeneous. AID 2216. inhibition, % (test concentration not listed). cell-free CFP-Ran/YFP-importin-beta FRET ratio. 300,000 compounds, 1.1% hits;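 active means more than half of the replicate wells show a fall in the fluorescence ratio signal beyond about 16%, limit read from the data, passing the limit was not always enough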;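 further: 0% = DMSO wells and 100% = Ran loaded with GDP instead of GTP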
# Runt-SMMHC FRET: inhibitors of human RUNX1 Runt domain binding to CBFb-SMMHC; Cerulean-Runt/Venus-CBFb-SMMHC FRET ratio 530/480, 1 h; inhibition, % at 20 µM; 220,000 compounds, 0.74% hits;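 active means mean inhibition across duplicate retests at 20 µM reaching about 50%, limit read from the data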;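 further: 0% = DMSO wells and 100% = wells with excess untagged CBFb-SMMHC; inhibitors lower the FRET ratio by blocking Runt binding to CBFb-SMMHC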
# Hck-Nef inh: human Hck-Nef kinase inhibition; P08631; Recombinant Hck-YEEI plus Nef, Z-Lyte FRET kinase assay; inhibition, % at 20 µM; 220,000 compounds, 0.68% hits;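 active means Hck-Nef kinase inhibition above about 50%, limit read from the data; inactive means inhibition below that limit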;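 further: 0% = DMSO with Hck plus Nef and 100% = Hck alone without Nef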
# Starred values were filed as active, the others as inactive; ? = inconclusive; . = no result given; + = active, no number.
SMILES,Tb hexokinase,Runt-CBFb FRET,p97 inhibitor,RanGTP-Impb inh,Runt-SMMHC FRET,Hck-Nef inh
CC(=O)[C@@H]1[C@@H]2C(=O)N(c3ccc(F)c(Cl)c3)C(=O)[C@@H]2C2c3ccccc3C=CN21 (some centres not stated),-6,-14,1,?,-63,-5
CCN(CC)CCN(C(=O)c1c(F)cccc1F)c1nc2cc(C)cc(C)c2s1,0,-2,-1,5,1,-4
Cc1ccc2nc3c(cc2c1)c(NS(=O)(=O)c1ccccc1)nn3CC(C)C,-10,-7,-4,-3,-19,11
O=c1[nH]cccc1-c1nc2ccccc2[nH]1,.,.,.,1,.,.
N=c1c(C(=O)NCC2CCCO2)cc2c(=O)n3ccccc3nc2n1Cc1ccco1 (configuration not stated),.,.,.,73*,.,.
CCOC(=O)c1c(NC(=S)Nc2ccccc2)sc2c1CC(C)(C)SC2,-17,8,1,1,7,2
O=C(CCC1N=C2c3ccccc3N=C(SCc3ccc(Cl)cc3)N2C1=O)NCc1ccco1 (configuration not stated),-9,-3,-1,27*,0,1
Nc1cccc2c1C(=O)N(C(=O)/C=C/c1cccc(F)c1)C2=O,-16,-42,2,27*,90*,16
Brc1ccc(-c2ccc(/C=N/Nc3nc4ccccc4[nH]3)o2)cc1,-2,26,6,64*,63,8
CCc1ccccc1NC(=S)N1CCN(c2cccc(OC)c2)CC1,.,.,.,3,.,.
COc1cc2ncnc(NCc3ccccc3Cl)c2cc1OC,-1,-3,1,12,-1,74*
Cn1c(C(=O)NCCN2CCOCC2)cc2c(=O)n3ccccc3nc21,.,.,.,8,.,.
CCCn1nc(NC(=O)c2cccs2)c2cc3ccc(C)cc3nc21,-18,25,3,54*,51*,-7
Cc1ccccc1NC1=CC(=O)CC(C)(C)C1,-5,2,-4,4,-3,6
Cc1cc(O)cc(C)c1NS(=O)(=O)c1ccc2ccccc2c1,.,.,.,1,.,.
CCN(CC)c1ccc2cc(C(=O)NNC(=O)c3ccc(S(=O)(=O)N4CCCCC4)cc3)c(=O)oc2c1,9,66*,4,119*,63*,1
Cc1ccc2[nH]c3ccccc3c(=O)c2c1,.,.,.,114*,.,.
Cc1ccccc1C(=O)NC(CC(C)C)C(=O)N1CCN(c2ccccc2)CC1 (configuration not stated),.,.,.,0,.,.
Cn1c(=O)c2sccc2n2c(CCCC(=O)N3CCN(c4ccccn4)CC3)nnc12,.,.,.,3,.,.
CCCn1c(NCc2cc(C)ccc2O)nc2ccccc21,1,2,-1,28*,0,2
Cc1ccc(NC(=S)N2CCN(Cc3ccccc3)CC2)cc1,-5,-2,3,0,2,25
COc1cc2[nH]c(=O)c(C(=O)NCc3ccccc3Cl)c(O)c2cc1OC,.,.,.,5,.,.
Cc1occc1-c1nnc(SCC(=O)N(C)c2ccccc2)n1C,.,.,.,26*,.,.
Cc1c(C(=O)O)cccc1-n1c(C)cc(/C=N/Nc2ccc([N+](=O)[O-])cn2)c1C,-6,-9,4,3,-18,62*
CCOC(=O)Cc1csc(/N=C/c2c(O)n(-c3ccc(C)c(C)c3)c(=O)c3ccccc23)n1,6,-82,5,-2,62*,6
SMILES,Tb hexokinase,Runt-CBFb FRET,p97 inhibitor,RanGTP-Impb inh,Runt-SMMHC FRET,Hck-Nef inh
COc1ccccc1C1CN(c2ccc(F)cc2F)N=C1c1cccs1 (configuration not stated),-4,16,-8,-10,83*,47
Cc1ccc(NC(=O)c2cc3ccccc3oc2=N)cc1,.,.,.,-6,.,.
CC[C@@]12C(=O)N(c3ccc(OC)cc3)C(=O)N1[C@H](c1ccc(Cl)cc1)[C@@H]1C(=O)N(C3CCCCC3)C(=O)[C@@H]12,.,.,.,6,.,.
O=C(Nc1cccc(-c2nc3ccccc3s2)c1)c1cc(=O)c2ccccc2o1,-10,-2,10,3,-5,53*
CSc1nc(=S)c2[nH]c(=S)[nH]c2[nH]1,-13,13,5,-2,51*,-152
CCCNC(=O)COc1ccc(-c2nn(C)c(=O)c3ccccc23)cc1,.,.,.,3,.,.
Cc1ccc(C2C(C#N)=C(N)Oc3cc(N)ccc32)cc1 (configuration not stated),.,.,.,90*,.,.
COc1ccc(-c2csc3nc(-c4ccccc4OC)oc(=O)c23)cc1,-15,3,6,.,-8,-103
Cc1nc(N)c(C#N)c(-c2cccnc2)c1C,-14,0,-2,3,-2,0
Cc1ccc(S(=O)(=O)NC(=O)COc2ccccc2C(N)=O)cc1,-1,2,-1,28*,-4,0
O=c1oc2cc(O)ccc2c2c1CCCC2,-23,48,0,10,108*,38
CCc1cc(=O)oc2c(C)c(O)c(CN(C)C)cc12,-30,-43,0,38*,62*,34
N#Cc1c(N)n(-c2ccc(C(=O)O)cc2)c2nc3ccccc3nc12,-2,92*,3,50*,82*,43
O=C(CP(=O)(c1ccccc1)c1ccccc1)N/N=C/c1cc(Br)cc(Br)c1O,2,31,1,21*,60,4
Cc1cccn2c(=O)c(/C=C(\C#N)C(=O)NCc3ccco3)c(N3CCC(C(N)=O)CC3)nc12,-9,71*,3,3,.,5
COc1cc2sc3ccc(-c4ccc(N(C)C)nc4)cc3c(=O)c2cc1OC,.,.,.,-3,.,.
CN(C)S(=O)(=O)c1cccc(-n2sc3ccccc3c2=O)c1,86*,-27,-5,.,35,-12
Cc1cc2ccccc2cc1CN1CCOCC1,-3,-1,-1,3,-1,0
Cc1ccc(-c2ccc(C3C(C#N)=C(N)Oc4n[nH]c(C)c43)o2)cc1 (configuration not stated),-11,3,7,39*,-30,1
Cc1cc(OC(=O)c2cc([N+](=O)[O-])ccc2Cl)c([N+](=O)[O-])c(=O)[nH]1,.,.,.,7,.,.
N=c1oc2cc(O)ccc2cc1C(=O)Nc1ccc(Cl)cc1,.,.,.,170*,.,.
CSc1ncc(-c2ccc(Cl)cc2)[nH]1,-1,5,-3,1,2,1
Cc1ccc(S(=O)(=O)c2cc3c(=O)n4ccccc4nc3n(C3CCCC3)c2=N)cc1,.,.,.,123*,.,.
CCCCc1ccc(NC(=O)CSC2=NN3CCCC(=O)N=C3S2)cc1,.,.,.,-1,.,.
